From paper PMC9675722 (Cell chemical biology, 2022)
pEC50, pIC50, pKd: −log10 of the molar value. Read-outs that look alike come from different tables or passages of the source.

Legend:
BT-474 cells = assay: CellTiter-Glo proliferation assay, BT-474; format: cell-based, Human; settings: for pEC50: Homo sapiens, BT-474, 72 h, read-out: anti-proliferative EC50
SNU-449 cells = assay: CellTiter-Glo proliferation assay, SNU-449; format: cell-based, Human; settings: for pEC50: Homo sapiens, SNU-449, 72 h, read-out: anti-proliferative EC50
MOLT4 cells [1] = assay: CellTiter-Glo proliferation assay, MOLT4; format: cell-based, Human; settings: for pEC50: read-out: anti-proliferative EC50
[2] = test system: IL-6 stimulated MM.1S cells; assay: IL-6-induced MM.1S proliferation; format: cell-based, Human; settings: 500 nM and 1 μM, 5 nM IL-6, 3d
How it was run: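 MM.1S cells at 10,000 cells/well were pre-treated for 5 h with test compound at 500 nM or 1 μM. Recombinant human IL-6 (5 nM) was then added. After 72 h, proliferation was read by CellTiter-Glo. Data are mean with standard deviation of three biological replicates.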

ERK5 [3] = molecular target: T1, ERK5 (Homo sapiens, UniProt Q13164); assay: ERK5 degradation in MOLT4 cells; format: cell-based; settings: for DC50: read-out: DC50 of ERK5 degradation, 5-hour treatment
AURKA = molecular target: T2, AURKA (Homo sapiens, UniProt O14965); assay: AURKA immunoblot in MOLT4 cells; format: cell-based; settings: 5 hours
T2 sequence (O14965 1-403): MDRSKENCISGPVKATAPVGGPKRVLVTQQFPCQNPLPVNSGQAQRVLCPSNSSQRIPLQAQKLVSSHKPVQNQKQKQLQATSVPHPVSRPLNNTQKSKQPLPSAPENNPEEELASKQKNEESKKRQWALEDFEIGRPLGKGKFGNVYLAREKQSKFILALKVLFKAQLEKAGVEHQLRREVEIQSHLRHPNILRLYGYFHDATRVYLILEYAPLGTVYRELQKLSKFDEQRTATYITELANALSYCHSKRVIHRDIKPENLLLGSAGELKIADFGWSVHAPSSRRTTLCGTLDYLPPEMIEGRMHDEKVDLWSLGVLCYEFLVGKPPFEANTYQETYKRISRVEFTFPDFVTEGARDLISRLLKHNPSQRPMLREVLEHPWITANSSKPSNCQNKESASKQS
How it was run: (§1)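 MOLT4 cells (RPMI, 10% heat-inactivated FBS, pen-strep, 37 °C, 5% CO2) were exposed to test compound at a range of concentrations for 5 h. Lysis was in M-PER with protease and phosphatase inhibitors, and lysates were BCA-normalised. Samples were run on 4–12% Bis-Tris gels and blotted to nitrocellulose. ERK5, BRD4, AURKA and actin antibodies were applied overnight at 4 °C. Detection was by IRDye secondaries. Blots are representative of 2–3 biological replicates.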

BRD4 = BRD4 (Homo sapiens, UniProt O60885); assay: BRD4 immunoblot in MOLT4 cells; format: cell-based; settings: 5 hours
How it was run: as §1

ERK5 [4] = molecular target: T1, ERK5; assay: KdELECT biochemical binding assay; settings: for binding affinity for ERK5 (in words): Table S1
How it was run: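 Binding constants to ERK5 were determined in an outsourced KdELECT kinase binding assay from an 11-point dose–response curve.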

MOLT4 cells [5] = assay: global quantitative TMT MS proteomics in MOLT4 cells; format: cell-based, Human; settings: MOLT4, 250 nM, 5 hours
How it was run: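 MOLT4 cells were treated for 5 h with test compound (250 nM, or 100 nM for one degrader) or DMSO (biological triplicate), then harvested by centrifugation. TMT-labelled tryptic peptides were analysed by LC-MS3 on an Orbitrap Fusion Lumos using a 190 min 6–27% acetonitrile gradient. Spectra were searched against Swissprot human. Proteins with ≥2 unique peptides were kept, and abundance relative to DMSO was computed by limma.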

ERK5 [6] = settings: read-out: reported IC50 for ERK5; ref Wang et al., 2018; cited from earlier work
[7] = test system: BRD4 and other members of the BET family proteins; settings: ref Wang et al., 2018; cited from earlier work
IL-8 secretion = assay: IL-8 ELISA, LPS-stimulated HUVECs; format: cell-based, Human; settings: LPS 10 μg/mL 6 hours
How it was run: (§2)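 HUVECs were seeded at 30,000–60,000 cells/well and pre-treated with test compound for 5 or 24 h. They were then stimulated with E. coli O111:B4 LPS at 10 μg/mL for 6 h. Secreted IL-6 or IL-8 in the supernatant was quantified by sandwich ELISA kits per the manufacturer. Statistics used two-way ANOVA with Bonferroni correction.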

IL-6 secretion = assay: IL-6 ELISA, LPS-stimulated HUVECs; format: cell-based, Human; settings: LPS 10 μg/mL 6 hours
How it was run: as §2

panel of 468 kinases = assay: scanMAX KINOMEscan selectivity panel; format: binding; settings: 1 μM

T1 sequence (Q13164 whole entry): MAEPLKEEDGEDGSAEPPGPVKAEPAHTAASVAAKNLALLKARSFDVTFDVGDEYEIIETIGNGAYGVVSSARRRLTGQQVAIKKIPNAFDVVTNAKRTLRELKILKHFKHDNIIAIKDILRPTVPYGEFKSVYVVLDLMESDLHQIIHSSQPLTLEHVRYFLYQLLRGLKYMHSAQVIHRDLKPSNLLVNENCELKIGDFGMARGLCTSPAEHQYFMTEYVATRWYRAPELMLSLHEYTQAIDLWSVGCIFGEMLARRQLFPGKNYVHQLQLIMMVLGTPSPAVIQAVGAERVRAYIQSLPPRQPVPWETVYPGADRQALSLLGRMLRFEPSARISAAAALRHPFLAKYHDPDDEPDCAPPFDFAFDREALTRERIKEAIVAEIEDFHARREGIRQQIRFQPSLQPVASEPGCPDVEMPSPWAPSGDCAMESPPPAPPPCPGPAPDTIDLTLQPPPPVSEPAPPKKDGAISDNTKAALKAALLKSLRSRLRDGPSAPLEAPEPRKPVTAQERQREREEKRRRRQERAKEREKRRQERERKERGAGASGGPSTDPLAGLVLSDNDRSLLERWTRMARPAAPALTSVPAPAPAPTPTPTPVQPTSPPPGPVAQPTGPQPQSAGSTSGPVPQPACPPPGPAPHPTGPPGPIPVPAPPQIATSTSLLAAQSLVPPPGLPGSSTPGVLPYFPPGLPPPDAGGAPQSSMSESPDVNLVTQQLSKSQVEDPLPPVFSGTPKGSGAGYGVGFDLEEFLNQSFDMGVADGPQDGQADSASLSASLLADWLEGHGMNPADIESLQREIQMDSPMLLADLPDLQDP

Structure (SMILES)	pEC50 (BT-474 cells)	pEC50 (SNU-449 cells)	pEC50 (MOLT4 cells [1]; Homo sapiens, MOLT-4, 72 h)	binding affinity for ERK5 (in words) (ERK5 [4])	IL-8 secretion upon LPS stimulation (IL-8 secretion; 5-hour pre-treatment)	IL-8 secretion upon LPS stimulation (IL-8 secretion; 24-hour pre-treatment)	IL-6 secretion upon LPS stimulation (IL-6 secretion; 5-hour pre-treatment)	IL-6 secretion upon LPS stimulation (IL-6 secretion; 24-hour pre-treatment)	further results
CCOc1cc(C(=O)N2CCC(N3CCN(C)CC3)CC2)ccc1Nc1ncc2c(n1)N(S(C)(=O)=O)c1ccccc1C(=O)N2C [AX15836, reference compound]	< 4.70	< 4.70	< 5.00	–	–	–	–	–	effect on IL-6-induced proliferation [2]: no effect
Cc1ncsc1-c1ccc([C@H](C)NC(=O)[C@@H]2C[C@@H](O)CN2C(=O)[C@@H](NC(=O)CCCCCN2CCN(C(=O)c3ccc(Nc4ncc5c(n4)N(C4CCCC4)c4ccccc4C(=O)N5C)cc3)CC2)C(C)(C)C)cc1 [INY-05-091, (2S,4R)-1-((S)-2-(6-(4-(4-((11-cyclopentyl-5-methyl-6-oxo-6,11-dihydro-5H-benzo[e]pyrimido[5,4-b][1,4]diazepin-2-yl)amino)benzoyl)piperazin-1-yl)hexanamido)-3,3-dimethylbutanoyl)-4-hydroxy-N-((S)-1-(4-(4-methylthiazol-5-yl)phenyl)ethyl)pyrrolidine-2-carboxamide]	–	–	–	high binding affinities	–	–	–	–	DC50 (ERK5 [3]): 167 nM; AURKA protein levels (AURKA): validated through immunoblot analysis; anti-proliferative activity (in words) (MOLT4 cells [1]; MOLT4, 3 days): potent anti-proliferative activities; BRD4 protein levels (BRD4): potent BRD4 degradation; AURKA protein abundance, proteomics (MOLT4 cells [5]): induced downregulation; BRD3 and BRD4 protein abundance, proteomics (MOLT4 cells [5]): additional downregulated targets; ERK5 (MAPK7) protein abundance, proteomics (MOLT4 cells [5]): potent downregulation
CCC(C)N1c2ccccc2C(=O)N(C)c2cnc(Nc3ccc(C(=O)N4CCC(N5CCN(C)CC5)CC4)cc3OC)nc21 (centres unmarked) [JWG-071]	–	–	–	–	–	–	–	–	pIC50 (ERK5 [6]): 7.06; pEC50 (MOLT4 cells [1]; MOLT4, 3 days): 5.62; binding to off-target BET family proteins [7]: significantly reduced affinity
CCOc1cc(N2CCC(O)CC2)ccc1Nc1ncc2c(n1)N(C)c1ccccc1C(=O)N2C [XMD8-92]	–	–	–	–	reduced	significantly reduced	reduced	significantly reduced	–
CCC(C)N1c2ccccc2C(=O)N(C)c2cnc(Nc3ccc(C(=O)N4CCN(CCCCCC(=O)N[C@H](C(=O)N5C[C@H](O)C[C@H]5C(=O)N[C@@H](C)c5ccc(-c6scnc6C)cc5)C(C)(C)C)CC4)cc3)nc21 (stereo partly drawn) [INY-05-128, (2S,4R)-1-((2S)-2-(6-(4-(4-((11-(sec-butyl)-5-methyl-6-oxo-6,11-dihydro-5H-benzo[e]pyrimido[5,4-b][1,4]diazepin-2-yl)amino)benzoyl)piperazin-1-yl)hexanamido)-3,3-dimethylbutanoyl)-4-hydroxy-N-((S)-1-(4-(4-methylthiazol-5-yl)phenyl)ethyl)pyrrolidine-2-carboxamide]	–	–	5.96	high binding affinities	–	–	–	–	DC50 (ERK5 [3]): 281 nM; AURKA protein levels (AURKA): validated through immunoblot analysis; BRD4 protein levels (BRD4): no effect; AURKA protein abundance, proteomics (MOLT4 cells [5]): induced downregulation; ERK5 (MAPK7) protein abundance, proteomics (MOLT4 cells [5]): potent downregulation
CN1CCN(c2cnc3c(C4CCN(C(=O)c5ccc(OC(F)(F)F)cc5N)CC4)ncnc3c2)CC1 [BAY-885]	< 4.70	< 4.70	< 5.00	–	no effect	no effect	no effect	no effect	pKd (ERK5 [4]): 9.00; effect on IL-6-induced proliferation [2]: no effect
Cc1ncsc1-c1ccc([C@H](C)NC(=O)[C@H]2C[C@H](O)CN2C(=O)[C@@H](NC(=O)CCCCCN2CCN(c3ccc4c(C5CCN(C(=O)c6ccc(OC(F)(F)F)cc6N)CC5)ncnc4c3)CC2)C(C)(C)C)cc1 [INY-06-089, (2R,4S)-1-((S)-2-(6-(4-(4-(1-(2-amino-4-(trifluoromethoxy)benzoyl)piperidin-4-yl)quinazolin-7-yl)piperazin-1-yl)hexanamido)-3,3-dimethylbutanoyl)-4-hydroxy-N-((S)-1-(4-(4-methylthiazol-5-yl)phenyl)ethyl)pyrrolidine-2-carboxamide]	< 4.70	< 4.70	–	–	no effect	–	no effect	–	ERK5 downregulation (ERK5 [3]; 5 hours, concentrations up to 5 μM): unable to induce ERK5 downregulation; potential off-target kinases (panel of 468 kinases): also inhibits the same kinases
CCOc1cc(C(=O)N2CCC(N3CCN(C)CC3)CC2)ccc1Nc1ncc2c(n1)N(C1CCCC1)c1ccccc1C(=O)N2C [XMD17-109]	–	–	–	–	reduced	significantly reduced	reduced	significantly reduced	anti-proliferative effect (in words) (BT-474 cells; BT-474, 3d treatment): the only compound to display anti-proliferative effects; anti-proliferative effect (in words) (SNU-449 cells; SNU-449, 3d treatment): the only compound to display anti-proliferative effects; anti-proliferative activity (in words) (MOLT4 cells [1]; MOLT4, 3 days): potent anti-proliferative activities; binding to off-target BET family proteins [7]: binds to and inhibits BRD4 and other members of the BET family proteins
CN1CCN(c2ccc3c(C4CCN(C(=O)c5ccc(OC(F)(F)F)cc5N)CC4)ncnc3c2)CC1 [INY-06-086, (2-amino-4-(trifluoromethoxy)phenyl)(4-(7-(4-methylpiperazin-1-yl)quinazolin-4-yl)piperidin-1-yl)methanone]	< 4.70	< 4.70	–	high binding affinity	–	–	–	–	biochemical selectivity profile across the kinome (panel of 468 kinases; 468 kinases): similarly selective for ERK5 as BAY-885
